Activity calls are given as the source filed them. The calls are words filed in the database; no cut-off is given here.
Tests used:
[1] = tested on: Rattus norvegicus; assay: Increase in paw weight in Fischer rats at 300 umol/kg, ip; format: functional
Method in brief: (§1)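 Carrageenan paw edema in rats; compounds given ip at 300 µmol/kg. Read-out % paw weight increase versus controls, converted to % edema inhibition; mean of 4-9 rats from two independent experiments, Student's t test.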

[2] = tested on: Radical scavenging activity; assay: DPPH radical scavenging activity at 0.2 mM; format: functional
Method in brief: (§2)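 Radical scavenging measured as % interaction with stable free radical DPPH (0.2 mM) after 30 min incubation, compounds at 0.2, 0.1 and 0.05 mM.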

[3] = tested on: Radical scavenging activity; assay: DPPH radical scavenging activity at 0.1 mM; format: functional; method in brief: as §2
[4] = tested on: Radical scavenging activity; assay: DPPH radical scavenging activity at 0.05 mM; format: functional; method in brief: as §2
[5] = tested on: Rattus norvegicus; assay: Anti-inflammatory activity against paw edema induced by carrageenan in fischer rat at 300 umol/kg, ip; format: functional; method in brief: as §1
[6] = tested on: Radical scavenging activity; assay: Inhibition of lipid peroxidation of rat hepatic microsomal membrane lipids at 1 mM; details: Liver
[7] = tested on: Rattus norvegicus; assay: Gastrointestinal toxicity in rat at 84 umol/kg, sc; format: organism-based; details: in vivo
Method in brief: (§3)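 Female rats dosed sc once daily for four days. Mortality, perforating GI ulcer incidence, melena defecation and body weight loss recorded 24 h after last dose.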

[8] = tested on: Rattus norvegicus; assay: Gastrointestinal toxicity in rat at 1350 umol/kg, sc; format: organism-based; details: in vivo; method in brief: as §3
[9] = tested on: Rattus norvegicus; assay: Inhibition of arthritis in rat at 300-600 umol/kg, id; format: functional
Method in brief: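 Arthritis induced in rats by id injection of complete Freund's adjuvant; compounds dosed 300-600 µmol/kg for 14 days, arthritic score assessed day 15 post adjuvant, % inhibition versus controls; mean of 4-6 rats, Student's t test.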

[10] = target: T1, Seed linoleate 13S-lipoxygenase-1 (Glycine max, UniProt P08170); assay: Inhibition of soybean lipoxygenase; format: functional
T1 sequence (P08170 whole entry): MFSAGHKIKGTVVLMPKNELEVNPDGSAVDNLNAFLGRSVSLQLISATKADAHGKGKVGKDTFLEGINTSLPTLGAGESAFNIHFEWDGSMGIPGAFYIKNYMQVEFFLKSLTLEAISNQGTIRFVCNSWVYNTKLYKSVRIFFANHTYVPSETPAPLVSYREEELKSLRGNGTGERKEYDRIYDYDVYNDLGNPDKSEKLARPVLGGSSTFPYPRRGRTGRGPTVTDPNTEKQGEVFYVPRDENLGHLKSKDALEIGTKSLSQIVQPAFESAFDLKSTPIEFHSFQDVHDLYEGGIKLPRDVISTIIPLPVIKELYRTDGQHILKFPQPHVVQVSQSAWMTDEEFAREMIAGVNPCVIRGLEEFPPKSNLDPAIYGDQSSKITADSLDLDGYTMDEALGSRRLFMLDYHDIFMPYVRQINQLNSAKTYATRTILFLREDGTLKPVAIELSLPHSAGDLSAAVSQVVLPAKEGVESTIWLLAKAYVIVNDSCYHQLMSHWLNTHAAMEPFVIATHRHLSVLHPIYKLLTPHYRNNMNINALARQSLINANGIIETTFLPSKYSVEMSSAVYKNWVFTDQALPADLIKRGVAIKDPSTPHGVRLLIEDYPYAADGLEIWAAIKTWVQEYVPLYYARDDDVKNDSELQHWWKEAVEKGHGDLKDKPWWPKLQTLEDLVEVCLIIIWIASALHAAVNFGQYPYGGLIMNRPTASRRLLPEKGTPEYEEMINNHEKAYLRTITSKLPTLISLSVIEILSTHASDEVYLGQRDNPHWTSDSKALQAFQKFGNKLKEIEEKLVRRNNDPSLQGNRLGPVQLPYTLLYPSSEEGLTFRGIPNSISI
Method in brief: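 Soybean lipoxygenase, 220 U/ml, with sodium linoleate (100 μM) substrate, pH 9, 28 °C, 5 min; IC50 determined.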

[11] = tested on: Radical scavenging activity; assay: Inhibition of lipid peroxidation of rat hepatic microsomal membrane lipids; format: functional, Liver
[12] = tested on: Rattus norvegicus; assay: Decrease in triglyceride level in rat at 56 umol/kg, ip; parameters: scale not given: the % may be the effect or the level left; details: route intraperitoneal
[13] = tested on: Rattus norvegicus; assay: Decrease in LDL cholesterol level in rat at 56 umol/kg, ip; parameters: scale not given: the % may be the effect or the level left; details: route intraperitoneal
[14] = tested on: Rattus norvegicus; assay: Decrease in total cholesterol level in rat at 56 umol/kg, ip; parameters: scale not given: the % may be the effect or the level left; details: route intraperitoneal
[15] = tested on: Rattus norvegicus; assay: Decrease in triglyceride level in rat at 200 umol/kg, ip; parameters: scale not given: the % may be the effect or the level left; details: route intraperitoneal
[16] = tested on: Rattus norvegicus; assay: Decrease in LDL cholesterol level in rat at 200 umol/kg, ip; parameters: scale not given: the % may be the effect or the level left; details: route intraperitoneal
[17] = tested on: Rattus norvegicus; assay: Decrease in total cholesterol level in rat at 200 umol/kg, ip; parameters: scale not given: the % may be the effect or the level left; details: route intraperitoneal

IC50 [10] [µM]	IC50 [11] [µM]	Structure (SMILES)	Activity [1] [%]	Activity [2]	Activity [3]	Activity [4]	inhibition in vivo at 300 µmol/kg [5] [%]	inhibition [6] [%]	Activity [7]	Activity [8]	Inhibition [9] [%]	Activity [12] [%]	Activity [13] [%]	Activity [14] [%]	Activity [15] [%]	Activity [16] [%]	Activity [17] [%]
		COc1ccc2cc(C(C)C(=O)N3CC(O)CC3C(=O)NCCS)ccc2c1 (stereo unspecified)	44.4	56.2%	36.5%	21.3%	24.1										
		CCOC(=O)[C@@H](N)CS						49									
		COc1ccc2c(c1)c(CC(=O)O)c(C)n2C(=O)c1ccc(Cl)cc1 [INDOMETHACIN]	27				53.9		Toxic								
		COc1ccc2cc([C@H](C)C(=O)O)ccc2c1 [NAPROXEN]	28.7				51			Toxic							
35		COc1ccc2cc(C(C)C(=O)N3CCCC3C(=O)NCCS)ccc2c1 (stereo unspecified)	42.9	78.9%	56.3%	28.8%	26.7			Non-toxic	51.6						
		NCCS						37									
		COc1ccc2c(c1)c(CC(=O)N1CCCC1C(=O)NCCS)c(C)n2C(=O)c1ccc(Cl)cc1 (stereo unspecified)	48.5	inactive	inactive	inactive	17		Non-toxic		50.8						
	122	CCOC(=O)C(CS)NC(=O)C1CCCCN1C(=O)C(C)c1ccc2cc(OC)ccc2c1 (stereo unspecified)	34.9	76.7%	46%	23.5%	50.7					21.3	52	40			
48	320	CCOC(=O)C(CS)NC(=O)C1CCCN1C(=O)C(C)c1ccc2cc(OC)ccc2c1 (stereo unspecified)	44.6	86.3%	61.9%	32.1%	23.7			Non-toxic	100	68.7	55	58			
200	390	CCOC(=O)C(CS)NC(=O)C1CCCN1C(=O)Cc1c(C)n(C(=O)c2ccc(Cl)cc2)c2ccc(OC)cc12 (stereo unspecified)	50.1	69.7%	44.2%	31.1%	14.3		Non-toxic		77.4				55.7	48.4	78

— ChEMBL document CHEMBL1149466, “Synthesis and pharmacochemical study of novel polyfunctional molecules combining anti-inflammatory, antioxidant, and hypocholesterolemic properties” (Bioorg Med Chem Lett, 2006)
